Laboratory results: ChEMBL document CHEMBL1143654, “Enhancement of aqueous solubility and stability employing a trans acetate axis in trans planar amine platinum compounds while maintaining the biological profile” (J Med Chem, 2005)

Assays:
CH1 [1] = experiment: Resistance factor was determined as ratio of resistance to that of sensitivity of CH1 cells after 96h exposure to compound; assay type: functional, cell-based; conditions: Homo sapiens
41M [2] = experiment: Resistance factor was determined as ratio of resistance to that of sensitivity of 41M cells after 96h exposure to compound; assay type: functional, cell-based; conditions: Homo sapiens
A2780 [3] = experiment: Concentration required to inhibit growth of the human ovarian cancer A2780 cells by 50% after 96h exposure; assay type: functional, cell-based
[4] = Hydrolysis rate constant of the compound; assay type: ADME
[5] = Solubility in water by sequential addition; assay type: physicochemical
Summary of the method: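 Water was added to the compound in sequential portions, with 15 min agitation after each addition. Solubility was taken as the point at which the solution was no longer clear.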

41M [6] = experiment: Concentration required to inhibit growth of the human ovarian cancer 41M cells by 50% after 96h exposure; assay type: functional, cell-based
CH1 [7] = experiment: Concentration required to inhibit growth of the human ovarian cancer CH1 cells by 50% after 96h exposure; assay type: functional, cell-based
[8] = Acid dissociation constant pKa2; assay type: physicochemical
Summary of the method: (§1)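 Potentiometric titration of 10^-3 M solutions of trans-[Pt(OH)₂(L)(L')], made from the corresponding dinitrato compounds, with standardized NaOH (9.5×10^-4 M); pKa values were taken from the pH titration curves.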

[9] = Acid dissociation constant pKa1; assay type: physicochemical; summary of the method: as §1
A2780 [10] = experiment: Resistance factor was determined as ratio of resistance to that of sensitivity of A2780 cells after 96h exposure to compound; assay type: functional, cell-based; conditions: Homo sapiens

| k1 [4] [s⁻¹] | S [5] [mg/mL] | Substance | RF (CH1 [1]) | RF (41M [2]) | IC50 (41M [6]) [µM] | also measured |
| --- | --- | --- | --- | --- | --- | --- |
| 3.2e-07 | 15 | trans-[Pt(OAc)2(py)2] [listing 1 of 2 here] |  |  | 14 | IC50 (A2780 [3]): 12.8 µM; IC50 (CH1 [7]): 19 µM |
| < 1e-08 |  | CARBOPLATIN |  |  |  |  |
| 0.000065 |  | [PtCl(dien)] |  |  |  |  |
| 3.7e-07 | 1.6 | trans-[Pt(OAc)2(NH3)(quin)] [listing 2 of 2 here] |  |  | 22 | IC50 (A2780 [3]): 13 µM; IC50 (CH1 [7]): 17 µM |
| 0.0000518 |  | CISPLATIN [listing 2 of 2 here] |  |  | 1.4 |  |

The remaining lines, values behind:

| Substance | k1 [4] [s⁻¹] | S [5] [mg/mL] | RF (CH1 [1]) | RF (41M [2]) | IC50 (41M [6]) [µM] | also measured |
| --- | --- | --- | --- | --- | --- | --- |
| CISPLATIN [listing 1 of 2 here] |  |  | 6.7 | 6.1 |  |  |
| trans-[Pt(OAc)2(NH3)2] |  | 21 |  |  |  | pKa [8]: 7.08 |
| trans-[Pt(OAc)2(NH3)(iquin)] [listing 1 of 2 here] | 7.4e-07 | 5.2 |  |  | 22 | IC50 (A2780 [3]): 13 µM; pKa [8]: 6.92; pKa [9]: 3.78; IC50 (CH1 [7]): 20 µM |
| trans-[Pt(OAc)2(py)2] [listing 2 of 2 here] |  |  | 0.22 | 0.32 |  | RF (A2780 [10]): 0.9 |
| trans-[Pt(OAc)2(NH3)(quin)] [listing 1 of 2 here] |  |  | 0.48 | 1 |  | RF (A2780 [10]): 1.46 |
| TRANSPLATIN | 0.00019 |  |  |  |  |  |
| trans-[Pt(OAc)2(NH3)(iquin)] [listing 2 of 2 here] |  |  | 0.37 | 0.26 |  | RF (A2780 [10]): 1.69 |
